Active and inactive are the calls of the source.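 The calls were made as follows, unless noted: active = fluorescence slope higher than the sample average by over 3 SD (cut at about -0.22 in these data, passing the limit was not always enough); inactive = the rest.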
What was measured:
[1] = inhibitors of TNFa-induced NFkB p65 translocation, primary screen, imaging, HUVEC, MLSMR starter and 10KST1 sets (AID 438;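 active = inhibition above 20% together with a positive visual image hit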;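 also: compound added about 3h40 before a 20 min TNFalpha stimulation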;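 as to inhibition: signal is the nuclear over cytoplasmic p65 intensity ratio per well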); conditions: HUVEC TNFa-induced p65 nuclear translocation; cell count: measured here: nuclei count (cytotoxicity indicator), at 2.08 µM; inhibition: at 2 µM, stronger effect = higher value, 0% TNFa-plus-vehicle, 100% no-TNFa wells
[2] = reduction of polyQ htt aggregates in cells – imaging, exon1htt(103Q)mCFP cells, high-content imaging, primary screen (AID 483;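 active = visual image review flags a hit and inhibition of aggregation exceeds 20%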;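 also: compound exposure lasted 3 days before fixation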;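 as to nuclei count: percent of the per-plate median nuclei count of sample wells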); conditions: exon1htt(103Q)mCFP cell line, aggregate imaging, at 2 µM; inhibition of aggregation: stronger effect = higher value; nuclei count: measured here: cell count, toxicity
[3] = endothelial E-selectin expression blockers – imaging, HUVEC, immunofluorescence, MLSMR starter and 10KST1 sets, primary screen (AID 487;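 active = visually confirmed hit in the image check and inhibition above 20%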;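 as to inhibition: signal is fraction of cell area covered by stained E-selectin grains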;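 as to nuclei count: 100% = median nuclei count of all wells on the same plate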); conditions: HUVEC TNFalpha-induced E-selectin immunofluorescence imaging, at 2 µM; inhibition: stronger effect = higher value; nuclei count: measured here: cell number, toxicity
[4] = target: Voltage-gated potassium channel subunit beta-2 (Rattus norvegicus) (UniProt P62483); assay: inhibitors of rat Kvbeta2 reductase activity – biochemical, NADPH fluorescence, primary screen (AID 622); conditions: recombinant KvBeta, 4-cyanobenzaldehyde reduction, at 10 µM, stronger effect = higher value;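 also: slope of raw intensity against log time taken from 70 to 1610 s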
[5] = target: Voltage-gated potassium channel subunit beta-2 (Rattus norvegicus) (UniProt P62483); assay: enhancers of rat Kvbeta2 NADPH turnover – biochemical, NADPH fluorescence, primary screen (AID 623;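 active = NADPH fluorescence slope more negative than the mean of all samples by about 3 SD, 99.7% confidence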;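 also: fluorescence intensity change per second fitted from 20 to 320 s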); conditions: Recombinant KvBeta, NADPH fluorescence decrease slope, 10 min; at 10 µM; stronger effect = lower value
[6] = target: Muscarinic acetylcholine receptor M4 (Homo sapiens) (UniProt P08173); assay: M4-linked GIRK flux change, two-sided – cell-based, HEK293 M4/GIRK, thallium flux, BTC-AM, M4 allosteric agonist project, primary screen (AID 625;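 active = fluorescence slope after compound addition differing from the mean of all tested samples at 99.7% confidence, mostly higher but some lower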;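 also: thallium influx through GIRK channels coupled to M4 in HEK293 cells with BTC-AM dye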); conditions: at 10 µM, actives lie on both sides
Method in brief: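 Material: M4/GIRK1/GIRK2 stable HEK293 cell line. Medium: pH 7.3 thallium assay buffer. Dosing: single compound concentration, 10 µM final. Schedule: 1 h dye loading, 2 min kinetic read. Measured by: kinetic fluorescence with BTC-AM dye. Read-out: post-addition slope, 15–24 s, of baseline-normalized fluorescence. Benchmarks: carbachol and DMSO controls.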

[7] = blockers of RIG-like receptor reporter activation – cell-based, Sendai virus stimulus, luciferase, 10K MLSCN set, TLR/RLR signaling modifier project, primary screen (AID 602276;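 active = inhibition at or above 50% at 10 µM; inactive = inhibition below 50%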;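 also: firefly luciferase from ISG56 promoter only with Renilla not read in this screen; 0% = Sendai virus plus DMSO and 100% = medium plus DMSO without virus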); conditions: HEK293 RL24 IRF3 luciferase reporter, at 10 µM, stronger effect = higher value
[8] = TLR3 IRF3 reporter activation blockers – cell-based, poly I:C stimulus, luciferase, 10K MLSCN set, primary screen (AID 602277;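 active = inhibition of the reporter signal at or above 50%; inactive = inhibition below 50%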); conditions: HEK293-TLR3 RL24 IRF3 luciferase reporter, at 10 µM, stronger effect = higher value

Chain of Muscarinic acetylcholine receptor M4 (Homo sapiens) (P08173 whole entry, looked up): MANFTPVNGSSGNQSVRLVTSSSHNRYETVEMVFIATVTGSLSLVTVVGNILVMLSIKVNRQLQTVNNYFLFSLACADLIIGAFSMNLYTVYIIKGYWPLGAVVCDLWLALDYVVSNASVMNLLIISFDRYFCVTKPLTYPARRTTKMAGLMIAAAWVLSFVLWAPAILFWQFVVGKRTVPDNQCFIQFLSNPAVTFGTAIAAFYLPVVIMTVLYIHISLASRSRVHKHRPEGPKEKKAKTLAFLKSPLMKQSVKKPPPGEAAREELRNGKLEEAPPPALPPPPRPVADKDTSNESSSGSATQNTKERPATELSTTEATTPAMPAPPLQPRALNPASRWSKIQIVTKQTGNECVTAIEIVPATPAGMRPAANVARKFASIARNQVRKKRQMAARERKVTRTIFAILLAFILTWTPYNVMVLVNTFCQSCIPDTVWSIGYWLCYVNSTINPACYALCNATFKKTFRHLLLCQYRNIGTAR
Chain of Voltage-gated potassium channel subunit beta-2 (Rattus norvegicus) (P62483 whole entry, looked up): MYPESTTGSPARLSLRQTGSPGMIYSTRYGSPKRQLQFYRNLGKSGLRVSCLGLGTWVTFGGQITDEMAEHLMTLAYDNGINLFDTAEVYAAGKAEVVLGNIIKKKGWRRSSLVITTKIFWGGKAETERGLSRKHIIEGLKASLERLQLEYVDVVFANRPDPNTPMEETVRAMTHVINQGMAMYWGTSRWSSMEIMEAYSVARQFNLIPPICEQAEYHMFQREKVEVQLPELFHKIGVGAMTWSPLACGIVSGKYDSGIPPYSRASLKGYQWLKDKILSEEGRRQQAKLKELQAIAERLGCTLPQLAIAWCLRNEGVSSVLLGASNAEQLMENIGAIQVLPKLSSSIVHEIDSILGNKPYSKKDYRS

| SMILES | cell count [1] | inhibition [1] | inhibition of aggregation [2] | nuclei count [2] | inhibition [3] | nuclei count [3] | fluorescence slope [4] | NADPH fluorescence slope [5] | fluorescence slope [6] | inhibition [7] | inhibition [8] |
| --- | --- | --- | --- | --- | --- | --- | --- | --- | --- | --- | --- |
| O=C1c2ccccc2-c2nc3ncnn3c(-c3ccccc3)c21 | 377 | -7.8% (inactive) | -4.5% (inactive) | 83.8% | -6.8% (inactive) | 107% | -0.432 (inactive) | -0.000383 (inactive) | 0.00449 (inactive) | -11.4% (inactive) | 1.41% (inactive) |
| CCCCN(CC)S(=O)(=O)N1CCC(C(=O)NCc2ccc(F)cc2)CC1 | 705 | -6.9% (inactive) | -1.2% (inactive) | 96.5% | -8% (inactive) | 113% | -0.594 (inactive) | -2.1e-05 (inactive) | 0.00507 (inactive) | 12.4% (inactive) | 15.9% (inactive) |
| COc1ccc(OC)c(NC(=O)Cc2coc3ccc(C)cc23)c1 | 451 | 3.5% (inactive) | 3.9% (inactive) | 97.1% | 46.7% (inactive) | 90.5% | -0.468 (inactive) | -3.1e-05 (inactive) | 0.0049 (inactive) | 13.3% (inactive) | 16.6% (inactive) |
| Cc1csc(SCC(=O)NC(=O)NCc2ccccc2)n1 | 624 | -17.1% (inactive) | -16.6% (inactive) | 114% | -30.3% (inactive) | 123% | -0.407 (inactive) | 9.9e-05 (inactive) | 0.0067 (inactive) | 15.1% (inactive) | 20% (inactive) |
| COc1ccc(CCn2c(N)c(C#N)c3nc4ccccc4nc32)cc1OC | 397 | -2.3% (inactive) | -8% (inactive) | 105% | 21.9% (inactive) | 150% | -0.52 (inactive) | -5.8e-05 (inactive) | 0.00433 (inactive) | 17.3% (inactive) | 13.6% (inactive) |
| CCCn1nnnc1SCC(=O)c1ccc2c(c1)OCCO2 | 571 | 2.6% (inactive) | -22.6% (inactive) | 120% | 34% (inactive) | 101% | -0.441 (inactive) | 0.000111 (inactive) | 0.00722 (inactive) | -31.3% (inactive) | -69.8% (inactive) |
| Cc1ccc(NCc2nnc(SCC(=O)N3CCCCC3)n2CC2CCCO2)c(C)c1 (centres undefined) | 484 | 3.6% (inactive) | -7.9% (inactive) | 95.1% | -63.1% (inactive) | 109% | -0.534 (inactive) | -1.9e-05 (inactive) | 0.00508 (inactive) | 20.5% (inactive) | 25.6% (inactive) |
| Cc1cc(C)cc(NC(=O)N2CCC(c3nc4ccccc4o3)CC2)c1 | 405 | 7.5% (inactive) | -19.5% (inactive) | 94.7% | -66.7% (inactive) | 110% | -0.494 (inactive) | 0.00013 (inactive) | 0.00524 (inactive) | 13.6% (inactive) | 18.7% (inactive) |
| COc1ccccc1CN1CC(C(=O)N2CCN(c3ccc(F)cc3)CC2)CC1=O (centres undefined) | 400 | 72.8% (active) | -14.7% (inactive) | 101% | -19.6% (inactive) | 106% | -0.583 (inactive) | -4.4e-05 (inactive) | 0.00225 (inactive) | 16.3% (inactive) | 7.05% (inactive) |
| Cc1n[nH]c(C)c1S(=O)(=O)Nc1ccc2c(c1)OCCO2 | 328 | 8.9% (inactive) | 29.5% (inactive) | 91.5% | 10.4% (inactive) | 84.4% | -0.469 (inactive) | 4.4e-05 (inactive) | 0.0057 (inactive) | 26.7% (inactive) | 33.7% (inactive) |
| CCCCOC(=O)Nc1nc2ccc(OC)cc2s1 | 743 | -10.1% (inactive) | 7.1% (inactive) | 100% | -29.1% (inactive) | 108% | -0.324 (inactive) | -5.1e-05 (inactive) | 0.00658 (inactive) | -0.307% (inactive) | -118% (inactive) |
| CC(=O)c1cc(-c2ccccc2)n(CC(=O)N2CCN(C3CCCC3)CC2)c1C | 407 | 8.8% (inactive) | 23.8% (inactive) | 81% | 25.1% (inactive) | 103% | -0.571 (inactive) | -7.1e-05 (inactive) | 0.00681 (inactive) | 13.3% (inactive) | 23.8% (inactive) |
| COc1ccc(CN(C(=O)c2ccccc2OC)C2CCS(=O)(=O)C2)cc1 (centres undefined) | 452 | 2.2% (inactive) | 23% (inactive) | 75% | 13.1% (inactive) | 109% | -0.58 (inactive) | -7.5e-05 (inactive) | 0.00303 (inactive) | 14.2% (inactive) | 23.7% (inactive) |
| CCC1CCCCN1S(=O)(=O)c1ccc(C(=O)Nc2nnc(-c3cccs3)o2)cc1 (centres undefined) | 404 | 5.3% (inactive) | 8.5% (inactive) | 97% | -211% (inactive) | 111% | -0.486 (inactive) | -0.000271 (inactive) | 0.0055 (inactive) | 10.8% (inactive) | 16.6% (inactive) |

Reference: PubChem BioAssay
